Series [1] can be described thus: Cytotoxicity against African green monkey vero cells assessed as reduction in cell viability measured after 72 hrs by MTT assay. To be noted: chlorocebus sabaeus. It is filed as cell-based. In a few lines: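 Vero cells seeded at ~10³ cells/well and grown 24 h at 37 °C, 5% CO₂, then exposed to compound (100 to 5 mg/l) for 72 h. MTT was added […] for 4 h and formazan dissolved in DMSO. CC50 is the lowest concentration giving 50% viability reduction. Doxorubicin was the positive control, run in triplicate.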
On the technique in general: Tetrazolium dyes change colour on reduction, which living cells bring about.

Series [2] has as its system Mycobacterium tuberculosis. The series is described as follows: Antitubercular activity against Mycobacterium tuberculosis H37Rv assessed as bacterial growth inhibition after 7 days by broth microdilution assay. It is filed as functional. The settings on record: 168 h, dose 0.03-64 µg/ml, time 7 day. An outline of the steps: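 Compounds were tested in broth microdilution from 64 downward, incubated 37 °C for 7 days, then resazurin (PrestoBlue) added. MIC is the lowest concentration preventing the blue-to-pink change, run in triplicate, reporting the value obtained at least twice of three.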
In general terms: In broth dilution the organism is exposed to a series of concentrations in liquid medium.

Series [3] has as its system Mycobacterium tuberculosis. The series is described as follows: Antimycobacterial activity against Mycobacterium tuberculosis H37Rv ATCC 27294 assessed as reduction in bacterial growth incubated for […] by broth microdilution assay. It is filed as functional.
Series [4] concerns Mycobacteroides chelonae. The series can be described thus: Antimycobacterial activity against Mycobacterium chelonae ATCC 35752 assessed as visible growth inhibition incubated for 16 to 18 hrs. The class given is functional, organism-based. The settings on record: time 16-18 hrs.
A short description of series [5]: Selectivity index, ratio of CC50 for African green monkey Vero cells to MIC for Antitubercular activity against Mycobacterium tuberculosis H37Rv. To be noted: read-out: Selectivity Index. It is filed as toxicity. An outline of the steps:
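Selectivity index calculated as Vero CC50 (MTT, 72 h) divided by the H37Rv MIC from the resazurin broth microdilution assay.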

In series [6] the test system is Mycolicibacterium fortuitum. The series can be described thus: Antimycobacterial activity against Mycobacterium fortuitum ATCC 6841 assessed as visible growth inhibition incubated for 16 to 18 hrs. It is filed as functional, organism-based. The settings on record: time 16-18 hrs.
The test system of series [7] is Mycobacterium tuberculosis. The series can be described thus: Antimycobacterial activity against Mycobacterium tuberculosis H37Rv assessed as reduction in CFU at 10 times MIC concentration measured up to 6 days by time kill assay. It is filed as functional, organism-based. To be noted: time day <=6. In a few lines:
(§1)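 Time-kill: H37Rv at ~10⁵ CFU/mL in 96-well plates with compound at 1x or 10x MIC, 37 °C for 6 days. At time-points, samples were serially two-fold diluted in normal saline and plated on 7H11 agar with OADC. Colonies were counted after […] at 37 °C, and CFU/mL was plotted against time with and without compound.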

In series [8] the test system is Mycobacteroides abscessus. The series can be described thus: Antimycobacterial activity against Mycobacterium abscessus ATCC 19977 assessed as visible growth inhibition incubated for 16 to 18 hrs. The class given is functional, organism-based. The settings on record: time 16-18 hrs.
Series [9] deals with Mycobacterium tuberculosis. The series is described as follows: Antimycobacterial activity against Mycobacterium tuberculosis H37Ra. It is filed as functional.
For series [10], the system named is Mycobacterium tuberculosis. The series can be described thus: Antimycobacterial activity against Mycobacterium tuberculosis H37Rv assessed as reduction in CFU at MIC concentration measured up to 6 days by time kill assay. The class given is functional, organism-based. To be noted: time day <=6. An outline of the steps:
as §1

4 compounds from ChEMBL document CHEMBL4823271, “Synthesis and structure-activity relationship of new chalcone linked 5-phenyl-3-isoxazolecarboxylic acid methyl esters potentially active against drug resistant Mycobacterium tuberculosis” (Eur J Med Chem, 2021) can be followed below.

In brackets after ≈: the same amount, converted by molar mass. Activity calls are given as the source filed them.

As to `CCCOc1ccc(C(=O)/C=C/c2ccc(C(=O)Nc3cccc(-c4cc(C(=O)OC)no4)c3)cc2)cc1`, in [1], the half-maximal cytotoxic concentration (CC50) at 72 h was greater than 40 µg/mL. The minimum inhibitory concentration (MIC) in series [2] and in series [3] was 0.12 µg/mL (≈ 0.235 µM) throughout. Moreover, the outcome in [4], in series [6] and in series [8] was inactive. Besides, the selectivity ratio in series [5] is greater than 320. Also, in [7], the outcome was Active.
For the compound `COc1cc(/C=C/c2cc(/C=C/c3ccc(OC)c(OC)c3)no2)ccc1O`, the MIC in series [9] worked out at 0.09 µg/mL (≈ 0.237 µM).
Take `CCOc1ccc(C(=O)/C=C/c2ccc(C(=O)Nc3cccc(-c4cc(C(=O)OC)no4)c3)cc2)cc1`: the CC50 at 72 h in series [1] was greater than 40 µg/mL. In addition, the MIC in series [2] and in series [3] was 0.25 µg/mL (≈ 0.504 µM) each time. For the same compound, the outcome in [10] and in series [7] was Active. Moreover, the result in series [4], in series [6] and in series [8] was inactive. Besides, the selectivity ratio in [5] was greater than 160.
Consider `COC(=O)c1cc(-c2cccc(NC(=O)c3ccc(/C=C/C(=O)c4ccc(CC(C)C)cc4)cc3)c2)on1`, for which the CC50 at 72 h in [1] is greater than 10 µg/mL. Also, the MIC in [2] and in [3] was 0.12 µg/mL (≈ 0.236 µM) each time. Besides, the result in series [4], in [6] and in series [8] was inactive. For the same compound, the selectivity ratio in [5] is greater than 84.

What is called CC50 is the concentration giving 50% cytotoxicity. What is called MIC is the smallest concentration in the dilution series that meets the test's criterion for growth inhibition.
